Here are results for 27 compounds from ChEMBL document CHEMBL1129507, “Betulinic acid derivatives: a new class of human immunodeficiency virus type 1 specific inhibitors with a new mode of action” (J Med Chem, 1996).

pIC50: −log10 of the molar value.

Test [1] concerns MT4. Nature of the test: Ability to inhibit the cytopathic effect induced by HIV-1 infection in MT-4 cells. It counts as functional, cell-based. The note with it: Homo sapiens. The procedure, abridged: (§1)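 MT-4 cells infected with HIV-1 strain IIIB/LAI. Protection from virus-induced cytopathogenicity measured by the MTT method. IC50 is the concentration giving 50% protection, mean of at least two experiments.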
(Damage to the host cells serves as the signal in cytopathic effect assays.)

The test system of test [2] is CCRF-CEM. Nature of the test: Ability to inhibit the cytopathic effect induced by HIV-1 infection in CEM T-lymphoblastoid tumor cell line. Particulars: Homo sapiens; call rule not given here. It counts as functional, cell-based. The gist of the method:
(§2)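 CEM 4 cells in RPMI 1640 with 10% heat-inactivated FCS, penicillin, streptomycin, glutamine and polybrene (2 µg/mL), 37 °C, 5% CO2. Compound dilutions or PBS preincubated with cells for 1 h, then infected with HIV-1 IIIB/LAI (100-200 CCID50) and cultured ≥5 days. Mock-infected parallel cultures for cytotoxicity. Absorbance read at 540 nm; IC50 for 50% protection against cytopathogenicity, mean of ≥2 experiments.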

Test [3] has as its system CCRF-CEM. Nature of the test: Ability to inhibit the cytopathic effect induced by HIV-1 infection in CEM T-lymphoblastoid tumor cell line; NA=not active. The format is functional, cell-based, Homo sapiens. The gist of the method: as §2
For test [4], the system named is MT4. Nature of the test: Ability to inhibit the cytopathic effect induced by HIV-1 infection in MT-4 cells; NA=not active. It counts as functional, cell-based, Homo sapiens. The gist of the method:
as §1

The pIC50 is the IC50 on a negative log10 scale, so that one unit is a factor of ten. Lower therefore signals a high IC50. As to `C=C(CSCCN(CC)CC)[C@@H]1CC[C@]2(C(=O)NCCCCCCCCCCC(=O)O)CC[C@]3(C)[C@H](CCC4[C@@]5(C)CC[C@H](O)C(C)(C)[C@@H]5CC[C@]43C)[C@@H]12` (stereo partly specified), the pIC50 in the test on MT4 [1] is 6.20; in the test with CCRF-CEM [2], 6.00.

In turn, `C=C(CSCC(=O)O)[C@@H]1CC[C@]2(C(=O)NCCCCCCCCCCC(=O)O)CC[C@]3(C)[C@H](CCC4[C@@]5(C)CC[C@H](O)C(C)(C)[C@@H]5CC[C@]43C)[C@@H]12` (stereo partly specified) had a pIC50 with MT4 [1] of 5.79. Besides, the IC50 entry in the test on CCRF-CEM [3] was “Not Active”.

Take `C=C(C)[C@@H]1CC[C@]2(C(=O)N(C)CCCCCCCCCCC(=O)O)CC[C@]3(C)[C@H](CCC4[C@@]5(C)CC[C@H](O)C(C)(C)[C@@H]5CC[C@]43C)[C@@H]12` (stereo partly specified): the IC50 entry in the test on MT4 [4] and in the test on CCRF-CEM [3] was “Not Active” throughout.

`C=C(C)[C@@H]1CC[C@]2(CNCCCCCCCCCCC(=O)O)CC[C@]3(C)[C@H](CCC4[C@@]5(C)CC[C@H](O)C(C)(C)[C@@H]5CC[C@]43C)[C@@H]12` (stereo partly specified): the IC50 result in the test on CCRF-CEM [3] is given as “Not Active”.

For the compound `C=C(C)[C@@H]1CC[C@]2(C(=O)OCCCCCCCCCCC(=O)O)CC[C@]3(C)[C@H](CCC4[C@@]5(C)CC[C@H](O)C(C)(C)[C@@H]5CC[C@]43C)[C@@H]12` (stereo partly specified), the IC50 entry in the test with MT4 [4] and in the test on CCRF-CEM [3] was “Not Active” each time.

For `C=C(C)[C@@H]1CC[C@]2(NC(=O)NCCCCCCCCCC(=O)O)CC[C@]3(C)[C@H](CCC4[C@@]5(C)CC[C@H](O)C(C)(C)[C@@H]5CC[C@]43C)[C@@H]12` (stereo partly specified), the IC50 entry in the test on MT4 [4] and in the test with CCRF-CEM [3] was “Not Active” throughout.

For the compound `CC1(C)C(O)CC[C@@]2(C)C1CC[C@]1(C)C2CCC2C3[C@H](C(=O)O)CC[C@]3(C(=O)NCCCCCCCCCCC(=O)O)CC[C@]21C` (stereo partly specified), the pIC50 in the test with MT4 [1] is 5.05; in the test with CCRF-CEM [2], 4.30.

Regarding `C=C(CNC(C)=O)[C@@H]1CC[C@]2(C(=O)NCCCCCCCCCCC(=O)O)CC[C@]3(C)[C@H](CCC4[C@@]5(C)CC[C@H](O)C(C)(C)[C@@H]5CC[C@]43C)[C@@H]12` (stereo partly specified), the negative-log IC50 (pIC50) was 6.59 in the test with MT4 [1] and 5.90 with CCRF-CEM [2].

The compound `CC(=O)[C@@H]1CC[C@]2(C(=O)NCCCCCCCCCCC(=O)O)CC[C@]3(C)C(CCC4[C@@]5(C)CCC(O)C(C)(C)C5CC[C@]43C)C12` (stereo partly specified) gave a pIC50 in the test with CCRF-CEM [2] of 4.92.

On to `C=C(C)[C@@H]1CC[C@]2(NC(=O)CCCCCCCCCCC(=O)O)CC[C@]3(C)[C@H](CCC4[C@@]5(C)CC[C@H](O)C(C)(C)[C@@H]5CC[C@]43C)[C@@H]12` (stereo partly specified), for which the IC50 result in the test on MT4 [4] and with CCRF-CEM [3] was “Not Active” in each case.

For `C=C(C)[C@@H]1CC[C@]2(C(=O)NCCCCCCCCCCC(=O)O)CC[C@]3(C)[C@H](CCC4[C@@]5(C)CC[C@H](OC)C(C)(C)[C@@H]5CC[C@]43C)[C@@H]12` (stereo partly specified), the IC50 entry in the test with MT4 [4] and with CCRF-CEM [3] was “Not Active” throughout.

In the case of `C=C(CNCC(=O)O)[C@@H]1CC[C@]2(C(=O)NCCCCCCCCCCC(=O)O)CC[C@]3(C)[C@H](CCC4[C@@]5(C)CC[C@H](O)C(C)(C)[C@@H]5CC[C@]43C)[C@@H]12` (stereo partly specified), the IC50 result in the test with CCRF-CEM [3] is listed as “Not Active”.

As to `C=C(CN1CCCC1)[C@@H]1CC[C@]2(C(=O)NCCCCCCCCCCC(=O)O)CC[C@]3(C)[C@H](CCC4[C@@]5(C)CC[C@H](O)C(C)(C)[C@@H]5CC[C@]43C)[C@@H]12` (stereo partly specified), the results for the pIC50 in the test on MT4 [1] and in the test with CCRF-CEM [2] were 6.38 and 6.00, respectively.

Turning to `C=C(CNCCO)[C@@H]1CC[C@]2(C(=O)NCCCCCCCCCCC(=O)O)CC[C@]3(C)[C@H](CCC4[C@@]5(C)CC[C@H](O)C(C)(C)[C@@H]5CC[C@]43C)[C@@H]12` (stereo partly specified), the pIC50 was 5.70 in the test with MT4 [1] and 5.24 in the test with CCRF-CEM [2].

For `C=C(C)[C@@H]1CC[C@]2(C(=O)NCCCCCCCCCCC(=O)O)CC[C@]3(C)[C@H](CCC4[C@@]5(C)CC[C@@H](O)C(C)(C)[C@@H]5CC[C@]43C)[C@@H]12` (stereo partly specified), the pIC50 in the test on MT4 [1] was 5.60; in the test on CCRF-CEM [2], 5.52.

Take `C=C(C)[C@@H]1CC[C@]2(C(=O)NCCCCCCCCCCC(=O)O)CC[C@]3(C)C(CCC4[C@@]5(C)CC(O)C(O)C(C)(C)C5CC[C@]43C)C12` (stereo partly specified): the IC50 result with CCRF-CEM [3] is given as “Not Active”.

On to `C=C(C)[C@@H]1CC[C@]2(C(=O)NCCCCCCCCCCC(=O)O)CC[C@]3(C)C(CC[C@@H]4[C@@]5(C)CC=CC(C)(C)C5CC[C@]43C)C12` (stereo partly specified), for which the pIC50 was 5.59 with MT4 [1] and 5.74 with CCRF-CEM [2].

As for `CC(C)[C@@H]1CC[C@]2(C(=O)NCCCCCCCCCCC(=O)O)CC[C@]3(C)C(CC[C@@H]4[C@@]5(C)CCC(O)C(C)(C)C5CC[C@]43C)C12` (stereo partly specified), the values for the pIC50 in the test with MT4 [1] and in the test on CCRF-CEM [2] were 6.24 and 5.82, respectively.

Compound `C=C(C)[C@@H]1CC[C@]2(C(=O)NCCCCCCCCCCC(=O)O)CC[C@]3(C)C(CC[C@@H]4[C@@]5(C)C=C(O)C(=O)C(C)(C)C5CC[C@]43C)C12` (stereo partly specified) showed a pIC50 in the test on CCRF-CEM [2] of 5.52.

On to `C=C(C)[C@@H]1CC[C@]2(C(=O)NCCCCCCCCCCC(=O)O)CC[C@]3(C)[C@H](CCC4[C@@]5(C)CCCC(C)(C)[C@@H]5CC[C@]43C)[C@@H]12` (stereo partly specified), for which the IC50 result in the test with CCRF-CEM [3] is listed as “Not Active”.

On to `C=C(C)[C@@H]1CC[C@]2(C(=O)NCCCCCCCCCCC(=O)O)CC[C@]3(C)[C@H](CCC4[C@@]5(C)CC[C@H](N)C(C)(C)[C@@H]5CC[C@]43C)[C@@H]12` (stereo partly specified), for which the IC50 result with CCRF-CEM [3] is “Not Active”.

`C=C(C)[C@@H]1CC[C@]2(C(=O)NCCCCCCCCCCC(=O)O)CC[C@]3(C)[C@H](CCC4[C@@]5(C)CC[C@H](O)C(C)(C)[C@@H]5CC[C@]43C)[C@@H]12` (stereo partly specified): the pIC50 in the test on MT4 [1] was 6.36; with CCRF-CEM [2], 6.64.

As for `C=C(CSCCO)[C@@H]1CC[C@]2(C(=O)NCCCCCCCCCCC(=O)O)CC[C@]3(C)[C@H](CCC4[C@@]5(C)CC[C@H](O)C(C)(C)[C@@H]5CC[C@]43C)[C@@H]12` (stereo partly specified), the pIC50 in the test with MT4 [1] is 6.57; in the test on CCRF-CEM [2], 6.54.

As to `C=C(CN)[C@@H]1CC[C@]2(C(=O)NCCCCCCCCCCC(=O)O)CC[C@]3(C)[C@H](CCC4[C@@]5(C)CC[C@H](O)C(C)(C)[C@@H]5CC[C@]43C)[C@@H]12` (stereo partly specified), the IC50 result in the test on CCRF-CEM [3] is on record as “Not Active”.

Turning to `C=C(CO)[C@@H]1CC[C@]2(C(=O)NCCCCCCCCCCC(=O)O)CC[C@]3(C)[C@H](CCC4[C@@]5(C)CC[C@H](O)C(C)(C)[C@@H]5CC[C@]43C)[C@@H]12` (stereo partly specified), the pIC50 in the test with MT4 [1] is 6.42; in the test on CCRF-CEM [2] it was 6.70.

Turning to `C=C(CSc1ccc(F)cc1)[C@@H]1CC[C@]2(C(=O)NCCCCCCCCCCC(=O)O)CC[C@]3(C)[C@H](CCC4[C@@]5(C)CC[C@H](O)C(C)(C)[C@@H]5CC[C@]43C)[C@@H]12` (stereo partly specified), the figures for the pIC50 in the test with MT4 [1] and with CCRF-CEM [2] were 5.86 and 5.70, respectively.

Regarding `C=C(C)[C@@H]1CC[C@]2(C(=O)NCCCCCCCCCCC(=O)O)CC[C@]3(C)[C@H](CCC4[C@@]5(C)CCC(=O)C(C)(C)[C@@H]5CC[C@]43C)[C@@H]12` (stereo partly specified), the pIC50 in the test on MT4 [1] was 6.48; with CCRF-CEM [2] it was 5.92.
